For test [1] the following is noted: cited from earlier work.
Test [2] addresses T1, PCBP1 KH3 domain (WT) (Homo sapiens, UniProt Q15365). Put plainly: Fe. In kind it is binding. Conditions: for Kd: read-out: KD of Fe(II) for wild-type KH3.
Target sequence in this assay (Q15365 279-356 limits assumed): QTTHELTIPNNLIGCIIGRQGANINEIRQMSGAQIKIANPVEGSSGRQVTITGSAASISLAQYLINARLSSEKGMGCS
The target of test [3] is PCBP1 KH3 domain C293S variant. Put plainly: Fe. It is filed as binding, human. Conditions: read-out: KD of Fe(II) for C293S KH3. In outline:
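Fe(II) binding followed as the fall in apo-indicator absorbance (366 nm, shifting toward 325 nm on metal binding). KD from competition; means ± SD, n = 4 independent experiments.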

In test [4] the target is PCBP1–BolA2 complex (Homo sapiens, UniProt Q15365+Q9H3K6). Put plainly: Co-immunoprecipitation of PCBP1 with BolA2-Flag from HEK293 cell lysates. Conditions: 1 mM DTT as alternative reducing agent instead of 5 mM GSH in IP buffer.
Chain of PCBP1–BolA2 complex (Q15365 whole entry, the tested form may be a part): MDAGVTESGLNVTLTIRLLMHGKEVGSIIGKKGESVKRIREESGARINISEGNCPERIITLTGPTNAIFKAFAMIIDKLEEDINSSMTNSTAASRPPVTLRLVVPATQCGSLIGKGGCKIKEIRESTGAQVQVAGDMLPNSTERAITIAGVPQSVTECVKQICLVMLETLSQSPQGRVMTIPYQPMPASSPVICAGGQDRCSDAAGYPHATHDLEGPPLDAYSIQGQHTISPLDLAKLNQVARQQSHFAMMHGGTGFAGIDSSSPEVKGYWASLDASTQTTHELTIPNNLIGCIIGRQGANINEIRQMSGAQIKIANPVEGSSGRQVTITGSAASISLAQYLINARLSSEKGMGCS
Chain of PCBP1–BolA2 complex (Q9H3K6 whole entry, the tested form may be a part): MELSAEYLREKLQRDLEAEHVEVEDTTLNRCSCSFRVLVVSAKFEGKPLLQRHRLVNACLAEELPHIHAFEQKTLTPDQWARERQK
The target in test [5] is T2, PCBP1 KH3 domain (Homo sapiens, UniProt Q15365). The settings on record: 10 μM Fe(II) versus no iron.
T2 sequence (Q15365 279-356 limits assumed): as the sequence (Q15365 279-356 limits assumed) above
For test [6], the target named is T2, PCBP1 KH3 domain. Conditions: 100 μM 35S-GSH.
Test [7] addresses T1, PCBP1 KH3 domain (WT). The settings on record: wild-type KH3, 100 μM 35S-GSH, +/- 100 μM FeSO4.
Target sequence in this assay (Q15365 287-356 limits assumed): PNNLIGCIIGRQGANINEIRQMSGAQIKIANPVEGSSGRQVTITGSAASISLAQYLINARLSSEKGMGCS
Test [8] addresses T2, PCBP1 KH3 domain. The test is described as follows: biochemical. The settings on record: 200 nM labeled KH3.
In test [9] the target is BolA2–KH3 complex (Homo sapiens, UniProt Q15365). Put plainly: biochemical.
Chain of BolA2–KH3 complex (Q15365 279-356): as the sequence (Q15365 279-356 limits assumed) above
Chain of BolA2–KH3 complex (Q9H3K6 whole entry partner): as the sequence (Q9H3K6 whole entry, the tested form may be a part) above

Where two headings read alike, the source gives them in different places.

As to `[Mn+2]` [manganese], in test [1], the “fold lower affinity for GSH than Fe(II)” value is above 100 fold.
In the case of `O=S(=O)([O-])[O-].[Fe+2]` [Fe(II), FeSO4], in [2] (5 mM GSH versus no GSH), the “fold increase of affinity of KH3 for Fe(II) by GSH” value is given as ~ 5 fold. The Kd in test [2] (0 mM GSH (absence of glutathione)) was determined as 4.2 ± 0.7 µM; in test [2] (5 mM GSH), 0.8 ± 0.1 µM; in test [3] (0 mM GSH), 16.4 ± 2.7 µM; in [3] (5 mM GSH), 9.4 ± 1.3 µM.
Consider `O[C@@H](CS)[C@@H](O)CS` (racemic) [dithiothreitol], for which, in [4], the “stabilization of PCBP1–BolA2 complexes” value is listed as “did not result in stabilization”.
Turning to `N[C@@H](CCC(=O)N[C@@H](CS)C(=O)NCC(=O)O)C(=O)O` [GSH, glutathione], in test [5], the “fold higher affinity of GSH for KH3 with iron” value is reported as around 5 fold. Moreover, the “GSH binding of wild-type KH3 relative to control IPs” value in test [6] is given as 5 fold. For the same compound, in test [7], the “increase of GSH binding in the presence of Fe(II)” value was 2 fold. The Kd in test [8] (KD of GSH for KH3, buffer containing 10 μM Fe(II) (FeSO4)) was 80 ± 10 µM; in [8] (apparent KD of GSH for KH3, buffers without iron) it was 390 ± 50 µM; in test [9], 86 ± 25 µM.

The values above are taken from publication PMC6702080 (Nature chemical biology, 2019).
